Converted amounts (≈) assume the structure as drawn. The source made the active and inactive calls. No cut-off for these calls is given here.
Tests used:
Assay type in all cases: functional
[1] = test system: Staphylococcus epidermidis; assay: Antibacterial activity against Staphylococcus epidermidis RCMB 010024 assessed as growth inhibition after 24 hrs by twofold serial dilution method; settings: RCMB 010024, 24 h
Procedure, shortened: (§1)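 Broth microdilution in Müller–Hinton broth, 96-well plates. Only compounds giving disc-diffusion zones >10 mm were tested. DMF stocks (1000 µg/mL) were diluted twofold to a final 500–0.007 µg/mL, with about 10^6 CFU/mL bacteria. Sealed plates ran 24 h at 37 °C in a humid chamber. MIC was the lowest concentration with no visible turbidity. DMF and uninoculated-medium controls were included.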

Neisseria gonorrhoeae = assay: Antibacterial activity against Neisseria gonorrhoeae RCMB 010076 assessed as growth inhibition after 24 hrs by twofold serial dilution method; procedure, shortened: as §1
Bacillus subtilis = assay: Antibacterial activity against Bacillus subtilis RCMB 010063 assessed as growth inhibition after 24 hrs by twofold serial dilution method; settings: RCMB 010063, 24 h; procedure, shortened: as §1
Geotrichum candidum = assay: Antifungal activity against Geotricum candidum RCMB 05096 assessed as growth inhibition after 48 hrs by twofold serial dilution method; settings: RCMB 05096, 48 h
Procedure, shortened: (§2)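 Fungi were tested by microdilution in Sabouraud liquid medium. Only compounds with disc-diffusion zones >10 mm went on to this test. DMF stocks (1000 µg/mL) were serially diluted twofold to 500–0.007 µg/mL. Sealed plates were held 48 h at 25 °C in a humid chamber. MIC was the lowest concentration without visible turbidity. DMF and uninoculated-medium controls ran in parallel.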

Klebsiella pneumoniae = assay: Antibacterial activity against Klebsiella pneumoniae RCMB 010093 assessed as growth inhibition after 24 hrs by twofold serial dilution method; procedure, shortened: as §1
Aspergillus clavatus = assay: Antifungal activity against Aspergillus clavatus RCMB 02593 assessed as growth inhibition after 48 hrs by twofold serial dilution method; settings: RCMB 02593, 48 h; procedure, shortened: as §2
Proteus vulgaris = assay: Antibacterial activity against Proteus vulgaris RCMB 010085 assessed as growth inhibition after 24 hrs by twofold serial dilution method; procedure, shortened: as §1
Staphylococcus aureus = assay: Antibacterial activity against Staphylococcus aureus RCMB 010027 assessed as growth inhibition after 24 hrs by twofold serial dilution method; settings: RCMB 010027, 24 h; procedure, shortened: as §1
Enterococcus faecalis = assay: Antibacterial activity against Enterococcus faecalis RCMB 010068 assessed as growth inhibition after 24 hrs by twofold serial dilution method; procedure, shortened: as §1
Talaromyces marneffei = assay: Antifungal activity against Penicillium marneffei RCMB 01267 assessed as growth inhibition after 48 hrs by twofold serial dilution method; procedure, shortened: as §2
Shigella flexneri = assay: Antibacterial activity against Shigella flexneri RCMB 0100542 assessed as growth inhibition after 24 hrs by twofold serial dilution method; procedure, shortened: as §1
Aspergillus fumigatus = assay: Antifungal activity against Aspergillus fumigatus RCMB 02564 assessed as growth inhibition after 48 hrs by twofold serial dilution method; settings: RCMB 02564, 48 h; procedure, shortened: as §2
Candida albicans = assay: Antifungal activity against Candida albicans RCMB 05035 assessed as growth inhibition after 48 hrs by twofold serial dilution method; procedure, shortened: as §2
Streptococcus pyogenes = assay: Antibacterial activity against Streptococcus pyogenes RCMB 010015 assessed as growth inhibition after 24 hrs by twofold serial dilution method; procedure, shortened: as §1
Pseudomonas aeruginosa = assay: Antibacterial activity against Pseudomonas aeruginosa RCMB 010043 assessed as growth inhibition after 24 hrs by twofold serial dilution method; procedure, shortened: as §1
[2] = test system: Staphylococcus epidermidis; assay: Ratio of ampicillin MIC to compound MIC for Staphylococcus epidermidis RCMB 010024

Compound	MIC [1] [µg/mL]	MIC (Neisseria gonorrhoeae; RCMB 010076, 24 h) [µg/mL]	MIC (Bacillus subtilis) [µg/mL]	MIC (Geotrichum candidum) [µg/mL]	MIC (Klebsiella pneumoniae; RCMB 010093, 24 h) [µg/mL]	MIC (Aspergillus clavatus) [µg/mL]	MIC (Proteus vulgaris; RCMB 010085, 24 h) [µg/mL]	MIC (Staphylococcus aureus) [µg/mL]	MIC (Enterococcus faecalis; RCMB 010068, 24 h) [µg/mL]	MIC (Talaromyces marneffei; RCMB 01267, 48 h) [µg/mL]	MIC (Shigella flexneri; RCMB 0100542, 24 h) [µg/mL]	MIC (Aspergillus fumigatus) [µg/mL]	MIC (Candida albicans; RCMB 05035, 48 h) [µg/mL]	MIC (Streptococcus pyogenes)	MIC (Pseudomonas aeruginosa)	MIC (Streptococcus pyogenes; RCMB 010015, 24 h) [µg/mL]	MIC (Pseudomonas aeruginosa; RCMB 010043, 24 h) [µg/mL]	MIC (Neisseria gonorrhoeae)	MIC (Shigella flexneri)	MIC (Klebsiella pneumoniae)	also measured
COc1ccc(C2CC(c3sc(-c4cccnc4)nc3C)=NN2)cc1 (stereo unspecified)	15.6 (≈ 44.6 µM)	500 (≈ 1430 µM)	15.6 (≈ 44.6 µM)	31.2 (≈ 89.2 µM)	62.5 (≈ 178 µM)	62.5 (≈ 178 µM)	31.2 (≈ 89.2 µM)	15.6 (≈ 44.6 µM)	250 (≈ 713 µM)	62.5 (≈ 178 µM)	62.5 (≈ 178 µM)	31.2 (≈ 89.2 µM)	250 (≈ 713 µM)	inactive	inactive						
C[C@@H]1[C@H](O)[C@@H](C)/C=C/C=C/C=C/C=C/C=C/C=C/C=C/[C@H](O[C@@H]2O[C@H](C)[C@@H](O)[C@H](N)[C@@H]2O)C[C@@H]2O[C@](O)(C[C@@H](O)C[C@@H](O)[C@H](O)CC[C@@H](O)C[C@@H](O)CC(=O)O[C@H]1C)C[C@H](O)[C@H]2C(=O)O [AMPHOTERICIN B]				0.48 (≈ 0.519 µM)		1.95 (≈ 2.11 µM)				1.95 (≈ 2.11 µM)		0.97 (≈ 1.05 µM)	0.24 (≈ 0.26 µM)								
CC(=O)c1sc(-c2cccnc2)nc1C	0.24 (≈ 1.1 µM)	15.6 (≈ 71.6 µM)	0.06 (≈ 0.275 µM)	0.48 (≈ 2.2 µM)	0.48 (≈ 2.2 µM)	3.9 (≈ 17.9 µM)	3.9 (≈ 17.9 µM)	0.24 (≈ 1.1 µM)	7.81 (≈ 35.8 µM)	3.9 (≈ 17.9 µM)	3.9 (≈ 17.9 µM)	1.95 (≈ 8.93 µM)	7.81 (≈ 35.8 µM)			3.9 (≈ 17.9 µM)	500 (≈ 2290 µM)				Ratio [2]: 2
Cc1nc(-c2cccnc2)sc1C(=O)/C=C/c1ccc(F)cc1F	31.2 (≈ 91.3 µM)		15.6 (≈ 45.7 µM)	62.5 (≈ 183 µM)	31.2 (≈ 91.3 µM)	125 (≈ 365 µM)	62.5 (≈ 183 µM)	31.2 (≈ 91.3 µM)	250 (≈ 730 µM)	62.5 (≈ 183 µM)		62.5 (≈ 183 µM)	500 (≈ 1460 µM)	inactive	inactive			inactive	inactive		
Cc1nc(-c2cccnc2)sc1C(=O)/C=C/c1ccc(Cl)cc1	31.2 (≈ 91.7 µM)		31.2 (≈ 91.7 µM)	31.2 (≈ 91.7 µM)	31.2 (≈ 91.7 µM)	125 (≈ 367 µM)	62.5 (≈ 183 µM)	62.5 (≈ 183 µM)		62.5 (≈ 183 µM)		62.5 (≈ 183 µM)	250 (≈ 733 µM)	inactive	inactive			inactive	inactive		MIC (Enterococcus faecalis): inactive
Cc1nc(-c2cccnc2)sc1C1=NNC(c2ccccc2)C1 (stereo unspecified)	62.5 (≈ 195 µM)		62.5 (≈ 195 µM)	62.5 (≈ 195 µM)		62.5 (≈ 195 µM)		125 (≈ 390 µM)	125 (≈ 390 µM)	250 (≈ 780 µM)		125 (≈ 390 µM)		inactive	inactive			inactive	inactive	inactive	MIC (Proteus vulgaris): inactive; MIC (Candida albicans): inactive
CC(=O)Nc1ccc(-c2csc(-c3cccnc3)n2)cc1	1.95 (≈ 6.6 µM)		0.97 (≈ 3.28 µM)	7.81 (≈ 26.4 µM)		15.6 (≈ 52.9 µM)		3.9 (≈ 13.2 µM)				7.81 (≈ 26.4 µM)		inactive	inactive			inactive	inactive	inactive	MIC (Proteus vulgaris): inactive; MIC (Enterococcus faecalis): inactive; MIC (Talaromyces marneffei): inactive; MIC (Candida albicans): inactive
Cc1nc(-c2cccnc2)sc1C1=NNC(c2ccc(Cl)cc2)C1 (stereo unspecified)	62.5 (≈ 176 µM)		62.5 (≈ 176 µM)	125 (≈ 352 µM)		125 (≈ 352 µM)		125 (≈ 352 µM)	125 (≈ 352 µM)	250 (≈ 704 µM)		125 (≈ 352 µM)		inactive	inactive			inactive	inactive	inactive	MIC (Proteus vulgaris): inactive; MIC (Candida albicans): inactive
CC1(C)S[C@@H]2[C@H](NC(=O)[C@H](N)c3ccccc3)C(=O)N2[C@H]1C(=O)O [AMPICILLIN]	0.48 (≈ 1.37 µM)		0.007 (≈ 0.02 µM)					0.06 (≈ 0.172 µM)	1.95 (≈ 5.58 µM)							0.24 (≈ 0.687 µM)					
O=c1oc2ccccc2cc1-c1csc(-c2cccnc2)n1	3.9 (≈ 12.7 µM)	62.5 (≈ 204 µM)	3.9 (≈ 12.7 µM)	15.6 (≈ 51 µM)	7.81 (≈ 25.5 µM)	15.6 (≈ 51 µM)	15.6 (≈ 51 µM)	7.81 (≈ 25.5 µM)	62.5 (≈ 204 µM)	31.2 (≈ 102 µM)	1.95 (≈ 6.37 µM)	15.6 (≈ 51 µM)	125 (≈ 408 µM)			7.81 (≈ 25.5 µM)	62.5 (≈ 204 µM)				
GENTAMICIN															31.2 µg/mL			7.81 µg/mL	0.48 µg/mL	0.24 µg/mL	MIC (Proteus vulgaris): 1.95 µg/mL
Cc1csc(-c2cccnc2)n1	0.97 (≈ 5.5 µM)	62.5 (≈ 355 µM)	1.95 (≈ 11.1 µM)	1.95 (≈ 11.1 µM)	1.95 (≈ 11.1 µM)	15.6 (≈ 88.7 µM)	3.9 (≈ 22.1 µM)	0.97 (≈ 5.5 µM)	31.2 (≈ 177 µM)	3.9 (≈ 22.1 µM)	3.9 (≈ 22.1 µM)	7.81 (≈ 44.3 µM)	31.2 (≈ 177 µM)			15.6 (≈ 88.7 µM)	125 (≈ 709 µM)				
Cc1nc(-c2cccnc2)sc1C(=O)/C=C/c1ccccc1[N+](=O)[O-]	0.97 (≈ 2.76 µM)	125 (≈ 356 µM)	0.97 (≈ 2.76 µM)	7.81 (≈ 22.2 µM)	0.97 (≈ 2.76 µM)	31.2 (≈ 88.9 µM)	7.81 (≈ 22.2 µM)	3.9 (≈ 11.1 µM)	62.5 (≈ 178 µM)	15.8 (≈ 45.1 µM)	7.81 (≈ 22.2 µM)	7.81 (≈ 22.2 µM)	31.2 (≈ 88.9 µM)			62.5 (≈ 178 µM)	125 (≈ 356 µM)				
COc1ccc(/C=C/C(=O)c2sc(-c3cccnc3)nc2C)cc1	3.9 (≈ 11.6 µM)	125 (≈ 372 µM)	1.95 (≈ 5.8 µM)	7.81 (≈ 23.2 µM)	3.9 (≈ 11.6 µM)	31.2 (≈ 92.9 µM)	7.81 (≈ 23.2 µM)	3.9 (≈ 11.6 µM)	62.5 (≈ 186 µM)	7.81 (≈ 23.2 µM)	7.81 (≈ 23.2 µM)	15.6 (≈ 46.5 µM)	62.5 (≈ 186 µM)			31.2 (≈ 92.9 µM)	250 (≈ 743 µM)				
Cc1nc(-c2cccnc2)sc1C1=NNC(c2ccc(F)cc2F)C1 (stereo unspecified)	125 (≈ 351 µM)		62.5 (≈ 175 µM)	125 (≈ 351 µM)		125 (≈ 351 µM)		125 (≈ 351 µM)	125 (≈ 351 µM)	250 (≈ 701 µM)		125 (≈ 351 µM)		inactive	inactive			inactive	inactive	inactive	MIC (Proteus vulgaris): inactive; MIC (Candida albicans): inactive
Cc1nc(-c2cccnc2)sc1C(=O)/C=C/c1ccccc1	31.2 (≈ 102 µM)		31.2 (≈ 102 µM)	62.5 (≈ 204 µM)	62.5 (≈ 204 µM)	125 (≈ 408 µM)	62.5 (≈ 204 µM)	62.5 (≈ 204 µM)	500 (≈ 1630 µM)	125 (≈ 408 µM)	125 (≈ 408 µM)	125 (≈ 408 µM)	500 (≈ 1630 µM)	inactive	inactive			inactive			

Reference: ChEMBL document CHEMBL2331482, “Synthesis of some new 2-(3-pyridyl)-4,5-disubstituted thiazoles as potent antimicrobial agents” (2013)
